Measured values from paper PMC10250156 (Molecular Metabolism, 2023).

What was measured:
[1] = Chiral HPLC analysis of zeaxanthin stereoisomers in tissues; assay type: in vivo; conditions: Isx^−/−/Bco2^−/− mice on 250 mg/kg 3R,3′R-zeaxanthin diet
[2] = Light exposure experiment: zeaxanthin metabolites in eye and liver by HPLC; assay type: in vivo; conditions: albino Isx^−/−/Bco2^−/− mice, 250 mg/kg zeaxanthin, 4 weeks
Summary of the method: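 Albino mice were fed the 250 mg/kg or control diet for 4 weeks after weaning. Three groups were used: 24 h/day darkness (DC), a 12/12 h light/dark cycle (L/DC), or L/DC plus twice-weekly light stress from week 2 (LS). For light stress, mice were dark-adapted overnight, pupils were dilated with 1% tropicamide, and mice received 85,000 lux white light for 2 min. Whole eye and liver carotenoids were then quantified by HPLC.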

[3] = assay type: in vivo, mice
Summary of the method: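 Male and female mice were fed vitamin A-free diets for 4 weeks from weaning; the WT cohort received the 250 mg/kg diet. Tissues were weighed and snap-frozen at -80 °C. Carotenoids were extracted under dim red light from about 25 mg of intestinal segments, liver or eWAT, 100 uL serum, or one whole eye. Analysis was normal-phase silica HPLC with diode-array detection. Data are means ± SD, n=5 (eWAT: 3 females, 2 males); two-way ANOVA.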

[4] = HPLC analysis of zeaxanthin content in fecal matter during dietary intervention; assay type: in vivo, mice; conditions: 50 mg/kg zeaxanthin supplementation, 28 days
Summary of the method: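 Mice were fed vitamin A-free diets starting at weaning. Feces were collected on days 0, 1, 2, 4, 7, 14, 21 and 28 of the 28-day intervention. Carotenoids were extracted from about 25 mg feces under dim red light (<600 nm). Zeaxanthin was quantified by HPLC.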

[5] = system: albino Isx^−/−/Bco2^−/− mice; assay: Skin colour phenotype of supplemented albino mice; assay type: in vivo; conditions: 250 mg/kg zeaxanthin, 4 weeks, hypercarotenemia
Summary of the method: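 Albino mice were fed a vitamin A-free diet containing 250 mg/kg zeaxanthin or no zeaxanthin (control) for 4 weeks, starting immediately after weaning. Skin colour of the ears, eyelids and nostrils was inspected and photographed.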

[6] = system: albino Isx^−/−/Bco2^−/− mice; assay: Optical coherence tomography; assay type: in vivo; conditions: 250 mg/kg versus 0 mg/kg, 4 weeks
[7] = system: albino Isx^−/−/Bco2^−/− mice; assay: Electroretinography; assay type: in vivo; conditions: 250 mg/kg versus 0 mg/kg, 4 weeks
[8] = Food intake and liver weight during zeaxanthin dietary intervention; assay type: in vivo; conditions: Bco2^−/− and Isx^−/−/Bco2^−/− mice, 0, 50, 250 mg/kg diet
Summary of the method: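 Male and female mice were placed on vitamin A-free diets after weaning at 4 weeks old, for 4 weeks. Zeaxanthin was given as water-soluble beadlets incorporated into the diet. Fresh diet was given weekly, and body weight was recorded then. Food consumption was the leftover food per cage divided by the number of mice in the cage. At study end, mice were anaesthetised and livers dissected and weighed.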

For `CC1=C(/C=C/C(C)=C/C=C/C(C)=C/C=C/C=C(C)/C=C/C=C(C)/C=C/C2=C(C)C[C@H](O)CC2(C)C)C(C)(C)C[C@H](O)C1` [3R, 3′S-zeaxanthin], the “presence in the eyes by chiral HPLC” value [1] was “no peak with a retention time of 3R, 3′S-zeaxanthin was detected”.
For `CC1=CC(=O)CC(C)(C)C1/C=C/C(C)=C/C=C/C(C)=C/C=C/C=C(C)/C=C/C=C(C)/C=C/C1C(C)=CC(=O)CC1(C)C` (centres unmarked) [oxidized zeaxanthin, ε,ε-carotene 3, 3′-dione], the “concentration in the eyes of L/DC and LS groups compared to DC group” value [2] was “increased”.
For `CC1=C(/C=C/C(C)=C/C=C/C(C)=C/C=C/C=C(C)/C=C/C=C(C)/C=C/C2=C(C)C[C@@H](O)CC2(C)C)C(C)(C)C[C@H](O)C1` [zeaxanthin, 3R,3′R-zeaxanthin], the “form of zeaxanthin detectable in liver” value ([3]; 50 mg zeaxanthin diet, Bco2^−/− and Isx^−/−/Bco2^−/− mice, 4 weeks) was “only the oxidized form of zeaxanthin became detectable”, the “total zeaxanthin in eWAT, Isx^−/−/Bco2^−/− versus Bco2^−/− mice” value ([3]; 50 mg/kg or 250 mg/kg diet, 4 weeks) was “significantly higher amounts” and the “concentration of carotenoids in eWAT and eyes compared with kidney and serum” value ([3]; 50 mg/kg zeaxanthin, Bco2^−/− and Isx^−/−/Bco2^−/− mice) was “two-fold higher”. The “amount of zeaxanthin in jejunum relative to other parts of the intestine” value ([3]; WT mice, 250 mg/kg diet, 4 weeks, major metabolite parent compound) was “highest amount”, the “fecal zeaxanthin excretion, Isx^−/−/Bco2^−/− versus Bco2^−/− mice” value [4] was “excreted less zeaxanthin” and the “skin phenotype (ears, eyelids, nostrils)” value [5] was “yellow skin color phenotype”. For the same compound, the “OCT: retinal morphology, supplemented versus non-supplemented mice” value [6] was “no differences in the stratification of the retinal layers”, the “ERG responses under photopic and scotopic conditions” value [7] was “normal responses” and the “total zeaxanthin or its oxidized form in liver between light treatment groups” value [2] was “no light-dependent increase”. The “ocular levels between different light groups” value ([2]; DC, L/DC, LS) was “remained relatively constant”, the “effect on food intake” value [8] was “did not affect food intake” and the “liver weight between dietary groups” value ([8]; 4 weeks) was “no significant difference in liver weight”.
